Laboratory results published in ChEMBL document CHEMBL4673180, “Synthesis of quinone imine and sulphur-containing compounds with antitumor and trypanocidal activities: redox and biological implications” (RSC Med Chem, 2020).

Tests used:
[1] = Selectivity index, ratio of IC50 for mouse L929 cells to IC50 for human NCI-H460 cells after 72 hrs by MTT assay; format: toxicity; conditions: L929 cells versus NCI-H460 cells, read-out: Ratio IC50
How it was run: (§1)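 Both cell types were kept in medium with 10% FBS, 2 mM L-glutamine and penicillin/streptomycin at 37 °C, 5% CO2. Seeding was 0.7 × 10^5 cells per well for HCT-116, 0.1 × 10^6 for the other lines. Cells got compound in DMSO (0.1% final) for 72 h, then 0.5 mg/mL MTT for 3 h, with formazan read at 550 nm. IC50 came from nonlinear regression over three independent experiments in triplicate. SI is the L929 IC50 divided by the cancer-line IC50.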

NCI-H460 = experiment: Cytotoxicity against human NCI-H460 cells assessed as reduction in cell viability after 72 hrs by MTT assay; format: functional, cell-based; conditions: NCI-H460, 72 h
How it was run: (§2)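 Cells were grown in medium with 10% FBS, 2 mM L-glutamine, penicillin and streptomycin at 37 °C, 5% CO2. Compounds in DMSO (0.1% final) were applied for 72 h. MTT (0.5 mg/mL) was added for 3 h, formazan dissolved in DMSO, and absorbance read at 550 nm. IC50 by nonlinear regression; three independent experiments in triplicate.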

Trypanosoma cruzi = experiment: Antitrypanosomal activity against Trypanosoma cruzi Y strain bloodstream trypomastigotes assessed as lysis of parasite in presence of 5 % mouse blood incubated for 24 hrs by Neubauer chamber method; format: functional, organism-based
How it was run: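 Y strain bloodstream trypomastigotes came from infected albino mice at peak parasitaemia, purified by differential centrifugation, in RPMI at 10^7 cells/mL with 10% mouse blood. They were mixed 1:1 with compound at twice the final concentration (5% blood final), 24 h at 4 °C, with DMSO ≤0.4% final. Neubauer chamber counting; IC50 is 50% lysis; at least three independent experiments.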

PC-3 = experiment: Cytotoxicity against human PC-3 cells assessed as reduction in cell viability after 72 hrs by MTT assay; format: functional, cell-based; conditions: PC-3, 72 h
How it was run: as §2, with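 “CO2. Seeding per well was 0.1 × 10^6 for leukaemia, PC3, L929 and NCI-H460, and 0.7 × 10^5 for HCT-116.” for “CO2.”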

L929 = experiment: Cytotoxicity against mouse L929 cells assessed as reduction in cell viability after 72 hrs by MTT assay; format: cell-based; conditions: L929, 72 h
How it was run: as §2, with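 “CO2. Seeding per well was 0.1 × 10^6 for leukaemia, PC3, L929 and NCI-H460, and 0.7 × 10^5 for HCT-116.” for “CO2.”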

[2] = Selectivity index, ratio of IC50 for mouse L929 cells to IC50 for human HCT116 cells after 72 hrs by MTT assay; format: toxicity; conditions: L929 cells versus HCT116 cells, read-out: Ratio IC50; how it was run: as §1
[3] = Cytotoxicity against albino Swiss mouse peritoneal macrophages assessed as reduction in cell viability incubated for 24 hrs by Presto blue assay; format: tissue-based, Macrophage; conditions: read-out: LC50
How it was run: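 Primary peritoneal macrophages from Albino Swiss mice were seeded at 2.5 × 10^4 cells per well in RPMI-1640 (pH 7.2, 10% FBS, 2 mM glutamine) and grown 24 h at 37 °C. They were then treated 24 h at 37 °C with compound from DMSO stock (final DMSO ≤0.4%).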

HCT-116 = experiment: Cytotoxicity against human HCT-116 cells assessed as reduction in cell viability after 72 hrs by MTT assay; format: functional, cell-based; conditions: HCT-116, 72 h
How it was run: as §2, with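 “CO2. Seeding per well was 0.1 × 10^6 for leukaemia, PC3, L929 and NCI-H460, and 0.7 × 10^5 for HCT-116.” for “CO2.”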

[4] = Selectivity index, ratio of IC50 for mouse L929 cells to IC50 for human Lucena1 cells after 72 hrs by MTT assay
How it was run: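 Selectivity index is the ratio of IC50 in murine L929 fibroblasts to IC50 in Lucena 1 cells, each measured by 72 h MTT assay (absorbance 550 nm). IC50 values came from nonlinear regression of three independent experiments in triplicate.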

[5] = Cytotoxicity against human Lucena1 cells assessed as reduction in cell viability after 72 hrs by MTT assay; format: functional, cell-based; conditions: Lucena 1, 72 h
How it was run: as §2, with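 “CO2. Seeding per well was 0.1 × 10^6 for leukaemia, PC3, L929 and NCI-H460, and 0.7 × 10^5 for HCT-116.” for “CO2.”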

[6] = Selectivity index, ratio of IC50 for mouse L929 cells to IC50 for human HL-60cells after 72 hrs by MTT assay; format: toxicity; conditions: L929 cells versus HL-60 cells, read-out: Ratio IC50; how it was run: as §1
K562 = experiment: Cytotoxicity against human K562 cells assessed as reduction in cell viability after 72 hrs by MTT assay; format: functional, cell-based; conditions: K562, 72 h
How it was run: as §2, with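 “CO2. Seeding per well was 0.1 × 10^6 for leukaemia, PC3, L929 and NCI-H460, and 0.7 × 10^5 for HCT-116.” for “CO2.”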

[7] = Selectivity index, ratio of LC50 for cytotoxicity against albino Swiss mouse peritoneal macrophages to IC50 for Antitrypanosomal activity against Trypanosoma cruzi Y strain bloodstream trypomastigotes assessed as lysis of parasite in presence of 5 % mouse blood; format: toxicity
How it was run: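 Y-strain bloodstream trypomastigotes came from infected albino mice at peak parasitaemia and were purified by differential centrifugation. They were resuspended at 10^7/mL in RPMI with 10% mouse blood and mixed 1:1 with compound at twice the final concentration (DMSO ≤0.4%). Incubation was 24 h at 4 °C (5% blood per footnote).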

HL-60 = experiment: Cytotoxicity against human HL-60 cells assessed as reduction in cell viability after 72 hrs by MTT assay; format: functional, cell-based; conditions: HL-60, 72 h; how it was run: as §2
[8] = Selectivity index, ratio of IC50 for mouse L929 cells to IC50 for human PC3 cells after 72 hrs by MTT assay; format: toxicity; conditions: L929 cells versus PC3 cells, read-out: Ratio IC50; how it was run: as §1
[9] = Selectivity index, ratio of IC50 for mouse L929 cells to IC50 for human K-562 cells after 72 hrs by MTT assay; format: toxicity; conditions: L929 cells versus K-562 cells, read-out: Ratio IC50; how it was run: as §1

Compound | selectivity ratio at 72 h [1] | IC50 (NCI-H460) | IC50 (Trypanosoma cruzi) | IC50 (PC-3) | IC50 (L929) | selectivity ratio at 72 h [2] | CC50 at 24 h [3] | IC50 (HCT-116) | Ratio IC50 [4] | IC50 [5] | selectivity ratio at 72 h [6] | IC50 (K562) | selectivity ratio [7] | IC50 (HL-60) | selectivity ratio at 72 h [8] | selectivity ratio at 72 h [9]
COc1ccc(/N=C2\C=C(OCc3cn(S(=O)(=O)c4ccc(C)cc4)nn3)C(=O)c3ccccc32)cc1 | 2.6 | 8.39 µM | > 500 µM | > 20 µM | > 20 µM | 2.9 | 44.3 µM | 7.43 µM | 5.4 | 4.58 µM | 3.3 | > 20 µM | > 11.3 | 6.96 µM | 1 | 1
Cc1ccc(/N=C2\C=C(OCc3cn(S(=O)(=O)c4ccc(C)cc4)nn3)C(=O)c3ccccc32)cc1 | 2.2 | 8.02 µM | > 500 µM | 2.65 µM | 17.7 µM | 4.9 | 88.5 µM | 3.61 µM | 12.3 | 1.44 µM | 3.3 | 6.22 µM | > 5.65 | 5.42 µM | 6.7 | 2.9
C#CCOC1=C/C(=N\c2ccc(F)cc2)c2ccccc2C1=O | 1.9 | 17 µM | – | > 20 µM | > 20 µM | 1.8 | – | 18.7 µM | 1.9 | 17 µM | 3.6 | 13.5 µM | – | 9.2 µM | 1 | 2.4
C#CCOC1=C/C(=N\c2ccccc2)c2ccccc2C1=O | 1.6 | > 20 µM | – | 14.1 µM | > 20 µM | 1.2 | – | > 20 µM | 1.5 | > 20 µM | 2 | > 20 µM | – | 17.4 µM | 2.5 | 1
COc1cccc2c1C(=O)c1c(O)c3c(c(O)c1C2=O)C[C@@](O)(C(=O)CO)C[C@@H]3O[C@H]1C[C@H](N)[C@H](O)[C@H](C)O1 [DOXORUBICIN] | – | – | – | – | – | – | – | – | – | 0.18 µM | – | 0.49 µM | – | – | – | –
CC(=O)c1ccc(/N=C2\C=C(OCc3cn(S(=O)(=O)c4ccc(C)cc4)nn3)C(=O)c3ccccc32)cc1 | 0.7 | 15.8 µM | > 500 µM | 3.91 µM | 10.8 µM | 1.7 | 40.6 µM | 6.27 µM | 1.7 | 6.46 µM | 2 | 5.52 µM | > 12.3 | 5.3 µM | 2.7 | 1.9
C#CCOC1=C/C(=N\c2ccc(OC)cc2)c2ccccc2C1=O | 3.3 | 9.45 µM | – | 8.82 µM | > 20 µM | 2.9 | – | 10.7 µM | 2.8 | 11.4 µM | 4.4 | > 20 µM | – | 7.18 µM | 3.6 | 1
C#CCOC1=C/C(=N\c2ccc(I)cc2)c2ccccc2C1=O | 1 | > 20 µM | – | > 20 µM | > 20 µM | 1.5 | – | 16.5 µM | 1.6 | 15.1 µM | 2 | 17 µM | – | 11.9 µM | 1 | 1.4
Cc1ccc(S(=O)(=O)n2cc(COC3=C/C(=N\c4ccc(Cl)cc4)c4ccccc4C3=O)nn2)cc1 | 1.6 | 12.1 µM | > 500 µM | > 20 µM | > 20 µM | 2 | > 100 µM | 9.44 µM | 6.1 | 3.16 µM | 2.8 | 9.8 µM | – | 6.92 µM | 1 | 2
Cc1ccc(S(=O)(=O)n2cc(COC3=C/C(=N\c4ccc(I)cc4)c4ccccc4C3=O)nn2)cc1 | 1 | > 16.4 µM | > 500 µM | > 16.4 µM | > 16.4 µM | 1 | > 100 µM | > 16.4 µM | 5.6 | 2.9 µM | 2.6 | 10.8 µM | – | 6.31 µM | 1 | 1.5
Cc1ccc(S(=O)(=O)n2cc(COC3=C/C(=N\c4ccccc4)c4ccccc4C3=O)nn2)cc1 | 2.9 | 7.22 µM | > 500 µM | > 20 µM | > 20 µM | 3.8 | 80.8 µM | 5.37 µM | 5.6 | 3.67 µM | 3.1 | 12.2 µM | > 6.19 | 6.71 µM | 1 | 1.7
C#CCOC1=C/C(=N\c2ccc(Br)cc2)c2ccccc2C1=O | 1.3 | > 20 µM | – | 15.9 µM | > 20 µM | 1.2 | – | > 20 µM | 2.2 | 12.5 µM | 1.9 | > 20 µM | – | 14.2 µM | 1.7 | 1.2
C#CCOC1=C/C(=N\c2ccc(C)cc2)c2ccccc2C1=O | 2 | 16.9 µM | – | 18.4 µM | > 20 µM | 1.6 | – | > 20 µM | 2.4 | 14.1 µM | 2.8 | > 20 µM | – | 12 µM | 1.8 | 1.5
C#CCOC1=C/C(=N\c2ccc(C(C)=O)cc2)c2ccccc2C1=O | 1 | > 20 µM | – | 12.5 µM | > 20 µM | 1 | – | > 20 µM | 1.9 | 16.2 µM | 1.1 | > 20 µM | – | > 20 µM | 24 | 1
